Measurements taken from ChEMBL document CHEMBL5620363, “HIV-1 protease inhibitors with a P1 phosphonate modification maintain potency against drug-resistant variants by increased interactions with flap residues” (Eur J Med Chem, 2023).

Key:
[1] = Binding affinity to drug-resistant HIV-1 protease I13V/G16E/V32I/L33F/K45I/M46I/V82F/I84V/A71V/L76V/I54L mutant expressed in Escherichia coli TAP-106 cells assessed as inhibition constant using a EDANS/DABCYL FRET-peptide substrate preincubated for 1 hr followed by substrate addition measured after 1 hr by fluorogenic assay; parameters: species or system Human immunodeficiency virus 1
[2] = target: Protease (Human immunodeficiency virus 1, UniProt Q9YQ12, A71V/I50V); experiment: Binding affinity to drug-resistant HIV-1 protease I50V/A71V mutant expressed in Escherichia coli TAP-106 cells assessed as inhibition constant using a EDANS/DABCYL FRET-peptide substrate preincubated for 1 hr followed by substrate addition measured after 1 hr by fluorogenic assay
[3] = test system: HEK-293T; experiment: Cytotoxicity against HEK293T cells incubated for 48 hrs by absorbance based assay; format: toxicity, cell-based; settings: human, hek-293t, 48 h
[4] = Binding affinity to drug-resistant HIV-1 protease I13V/G16E/V32I/L33F/K45I/M46I/V82F/I84V/A71V/L76V mutant expressed in Escherichia coli TAP-106 cells assessed as inhibition constant using a EDANS/DABCYL FRET-peptide substrate preincubated for 1 hr followed by substrate addition measured after 1 hr by fluorogenic assay; parameters: species or system Human immunodeficiency virus 1
[5] = target: Protease (Human immunodeficiency virus 1, UniProt Q9YQ12, I84V); experiment: Binding affinity to drug-resistant HIV-1 protease I84V mutant expressed in Escherichia coli TAP-106 cells assessed as inhibition constant using a EDANS/DABCYL FRET-peptide substrate preincubated for 1 hr followed by substrate addition measured after 1 hr by fluorogenic assay
[6] = test system: Human immunodeficiency virus 1; experiment: Antiviral activity against wild-type HIV-1 NL4-3 infected in human TZM-bl cells using virus particles harvested from 18 hrs drug-treated HEK293T cells harboring viral transfection assessed as reduction in viral infection measured after 48 hrs in TZM-bl cells by luciferase based assay; format: functional, organism-based; settings: Human immunodeficiency virus 1, NL4-3, TZM-bl
[7] = in vitro; settings: human
[8] = test system: TZM; experiment: Cytotoxicity against human TZM-bl cells incubated for 48 hrs by absorbance based assay; format: toxicity, cell-based
[9] = Binding affinity to drug-resistant HIV-1 protease I13V/G16E/V32I/L33F/K45I/M46I/V82F/I84V mutant expressed in Escherichia coli TAP-106 cells assessed as inhibition constant using a EDANS/DABCYL FRET-peptide substrate preincubated for 1 hr followed by substrate addition measured after 1 hr by fluorogenic assay; parameters: species or system Human immunodeficiency virus 1
[10] = test system: Human immunodeficiency virus 1; experiment: Antiviral activity against drug-resistant HIV-1 harboring protease L10F/I13V/L33F/K45R/M46I/I47V/I50V/F53L/I54L/I66F/A71V/T74A/L76S/V82I mutant infected in human TZM-bl cells using virus particles harvested from 24 hrs drug-treated human CEM cells infected with virus assessed as reduction in viral infection measured after 48 hrs in TZM-bl cells by Firefly luciferase based assay; format: functional, organism-based; settings: Human immunodeficiency virus 1, TZM-bl
In short: (§1)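 Virus stocks grown by infecting 3 × 10^6 CEM cells with virus at 37 °C for 2–3 h, then RPMI with medium changes every 48 h until CPE. Infected CEM cells plated onto five-fold serial inhibitor dilutions in RPMI (top 100 μM).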

[11] = test system: Human immunodeficiency virus 1; experiment: Antiviral activity against drug-resistant HIV-1 harboring protease L10F/V11I/I13V/V32I/L33F/K43T/M46L/I54L/A71V/V82I/I84V/L89M/T91S/Q92R mutant infected in human TZM-bl cells using virus particles harvested from 24 hrs drug-treated human CEM cells infected with virus assessed as reduction in viral infection measured after 48 hrs in TZM-bl cells by Firefly luciferase based assay; format: functional, organism-based; settings: Human immunodeficiency virus 1, TZM-bl; in short: as §1
[12] = test system: Human immunodeficiency virus 1; experiment: Antiviral activity against drug-resistant HIV-1 harboring protease L10I/V11I/I13V/K14R/A22V/E35D/M36I/N37D/G48M/F53L/I54V/I62V/L63P/A71V/T74S/V82A/I84V/T91S/Q92K mutant infected in human TZM-bl cells using virus particles harvested from 24 hrs drug-treated human CEM cells infected with virus assessed as reduction in viral infection measured after 48 hrs in TZM-bl cells by Firefly luciferase based …; format: functional, organism-based; settings: Human immunodeficiency virus 1, TZM-bl
[13] = test system: Human immunodeficiency virus 1; experiment: Antiviral activity against drug-resistant HIV-1 harboring protease L10F/I15V/M46I/I47V/I50V/F53L/A71V/V82I/I84V/L89T mutant infected in human TZM-bl cells using virus particles harvested from 24 hrs drug-treated human CEM cells infected with virus assessed as reduction in viral infection measured after 48 hrs in TZM-bl cells by Firefly luciferase based assay; format: functional, organism-based; settings: Human immunodeficiency virus 1, TZM-bl; in short: as §1
[14] = test system: Human immunodeficiency virus 1; experiment: Antiviral activity against drug-resistant HIV-1 harboring RT mutation/protease I13V/G16E/V32I/L33F/K45I/M46I/A71V/L76V/V82F/I84V mutant infected in human TZM-bl cells using virus particles harvested from 24 hrs drug-treated human CEM cells infected with virus assessed as reduction in viral infection measured after 48 hrs in TZM-bl cells by Firefly luciferase based assay; format: functional, organism-based; settings: Human immunodeficiency virus 1, TZM-bl; in short: as §1
[15] = test system: Human immunodeficiency virus 1; experiment: Antiviral activity against wild-type HIV-1 NL4-3 infected in human TZM-bl cells using virus particles harvested from 24 hrs drug-treated human CEM cells infected with virus assessed as reduction in viral infection measured after 48 hrs in TZM-bl cells by Firefly luciferase based assay; format: functional, organism-based; settings: Human immunodeficiency virus 1, NL4-3, TZM-bl; in short: as §1
[16] = test system: Human immunodeficiency virus 1; experiment: Antiviral activity against DRV-resistant HIV-1 infected in human TZM-bl cells using virus particles harvested from 24 hrs drug-treated human CEM cells infected with virus assessed as reduction in viral infection measured after 48 hrs in TZM-bl cells by Firefly luciferase based assay; format: functional, organism-based; settings: Human immunodeficiency virus 1, TZM-bl; in short: as §1
[17] = test system: Human immunodeficiency virus 1; experiment: Antiviral activity against drug-resistant HIV-1 harboring Gag mutation/protease I13V/G16E/V32I/L33F/K45I/M46I/A71V/L76V/V82F/I84V mutant infected in human TZM-bl cells using virus particles harvested from 24 hrs drug-treated human CEM cells infected with virus assessed as reduction in viral infection measured after 48 hrs in TZM-bl cells by Firefly luciferase based assay; format: functional, organism-based; settings: Human immunodeficiency virus 1, TZM-bl; in short: as §1

Chain of Protease (Human immunodeficiency virus 1, UniProt Q9YQ12, I84V) (Q9YQ12 entry or part of it I84V): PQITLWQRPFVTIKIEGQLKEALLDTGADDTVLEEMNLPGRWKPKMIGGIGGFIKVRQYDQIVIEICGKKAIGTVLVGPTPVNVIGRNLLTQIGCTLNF
Chain of Protease (Human immunodeficiency virus 1, UniProt Q9YQ12, A71V/I50V) (Q9YQ12 entry or part of it A71V/I50V): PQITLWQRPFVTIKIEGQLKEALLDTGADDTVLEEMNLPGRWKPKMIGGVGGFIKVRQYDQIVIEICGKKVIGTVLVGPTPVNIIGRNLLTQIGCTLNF

Compound | Ki [1] | Ki [2] | CC50 [3] | Ki [4] | Ki [5] | EC50 [6] | selectivity ratio [7] | CC50 [8] | Ki [9] | EC50 [10] | EC50 [11] | EC50 [12] | EC50 [13] | EC50 [14] | EC50 [15] | EC50 [16] | EC50 [17]
CCOP(=O)(COc1ccc(C[C@H](NC(=O)O[C@H]2CO[C@H]3OCC[C@H]32)[C@H](O)CN(CC(CC)CC)S(=O)(=O)c2ccc(N)cc2)cc1)OCC | 106 nM | < 0.005 nM | 44000 nM | 51.6 nM | < 0.005 nM | 16 nM | 2.75 | 96000 nM | 4.71 nM |  |  |  |  |  |  |  | 
CC(C)CN(C[C@@H](O)[C@H](Cc1ccccc1)NC(=O)O[C@H]1CO[C@H]2OCC[C@H]21)S(=O)(=O)c1ccc(N)cc1 |  |  |  |  |  | 7.73 nM |  |  |  | 12900 nM | 15800 nM | 56 nM | 1870 nM | 1460 nM | 8 nM | > 100000 nM | 
CCOP(=O)(COc1ccc(C[C@H](NC(=O)O[C@H]2CO[C@H]3OCC[C@H]32)[C@H](O)CN(CC(CC)CC)S(=O)(=O)c2ccc(CO)cc2)cc1)OCC | 81.2 nM | < 0.005 nM | 69000 nM | 32.1 nM | < 0.005 nM | 17 nM | 4.06 | > 100000 nM | 2.2 nM |  |  |  |  |  |  |  | 
CCOP(=O)(COc1ccc(C[C@H](NC(=O)O[C@H]2CO[C@H]3OCC[C@H]32)[C@H](O)CN(CC(C)C)S(=O)(=O)c2ccc3ncsc3c2)cc1)OCC | 15 nM | < 0.005 nM | 45000 nM | 1.9 nM | < 0.005 nM | 10.4 nM | 4.33 | > 100000 nM | 0.93 nM |  |  |  |  |  |  |  | 
CCOP(=O)(COc1ccc(C[C@H](NC(=O)O[C@H]2CO[C@H]3OCC[C@H]32)[C@H](O)CN(C[C@@H](C)CC)S(=O)(=O)c2ccc(OC)cc2)cc1)OCC | 10.5 nM | < 0.005 nM | 33000 nM | 3.7 nM | < 0.005 nM | 9.56 nM | 3.45 | 78000 nM | 0.78 nM |  |  |  |  |  |  |  | 
CCOP(=O)(COc1ccc(C[C@H](NC(=O)O[C@H]2CO[C@H]3OCC[C@H]32)[C@H](O)CN(C[C@@H](C)CC)S(=O)(=O)c2ccc(N)cc2)cc1)OCC | 259 nM | < 0.005 nM | 92000 nM | 146 nM | < 0.005 nM | 22.9 nM | 4.02 | > 100000 nM | 13.3 nM |  |  |  |  |  |  |  | 
CCOP(=O)(COc1ccc(C[C@H](NC(=O)O[C@H]2CO[C@H]3OCC[C@H]32)[C@H](O)CN(C[C@@H](C)CC)S(=O)(=O)c2ccc3ncsc3c2)cc1)OCC | 9.03 nM | < 0.005 nM | 23000 nM | 1.2 nM | < 0.005 nM | 9.93 nM | 2.32 | 53000 nM | 1.8 nM |  |  |  |  |  |  |  | 
CCOP(=O)(COc1ccc(C[C@H](NC(=O)O[C@H]2CO[C@H]3OCC[C@H]32)[C@H](O)CN(CC(C)C)S(=O)(=O)c2ccc3c(c2)OCO3)cc1)OCC | 63.5 nM | < 0.005 nM | 68000 nM | 4.5 nM | < 0.005 nM | 5.67 nM | 12 | > 100000 nM | 2.2 nM |  |  |  |  |  |  |  | 
CCOP(=O)(COc1ccc(C[C@H](NC(=O)O[C@H]2CO[C@H]3OCC[C@H]32)[C@H](O)CN(CC(CC)CC)S(=O)(=O)c2ccc3c(c2)OCO3)cc1)OCC | 6.9 nM | < 0.005 nM | 21000 nM | 1.6 nM | < 0.005 nM | 3.11 nM |  | > 100000 nM | 0.37 nM |  |  | < 10 nM |  |  | 3 nM |  | 
CCOP(=O)(COc1ccc(C[C@H](NC(=O)O[C@H]2CO[C@H]3OCC[C@H]32)[C@H](O)CN(CC(C)C)S(=O)(=O)c2ccc(OC)cc2)cc1)OCC | 3.6 nM | < 0.005 nM | 50000 nM | 2.1 nM | < 0.005 nM | 11.8 nM | 4.24 | > 100000 nM | 0.56 nM |  |  |  |  |  |  |  | 
CCOP(=O)(COc1ccc(C[C@H](NC(=O)O[C@H]2CO[C@H]3OCC[C@H]32)[C@H](O)CN(C[C@@H](C)CC)S(=O)(=O)c2ccc3c(c2)OCO3)cc1)OCC |  | < 0.005 nM | 31000 nM |  | < 0.005 nM |  |  | > 100000 nM |  |  |  |  |  |  |  |  | 
CCOP(=O)(COc1ccc(C[C@H](NC(=O)O[C@H]2CO[C@H]3OCC[C@H]32)[C@H](O)CN(CC(CC)CC)S(=O)(=O)c2ccc3ncsc3c2)cc1)OCC | 3.2 nM | < 0.005 nM | 22000 nM | 0.24 nM | < 0.005 nM | 10.7 nM | 2.06 | 43000 nM | 0.25 nM |  |  |  |  |  |  |  | 
CCC(CC)CN(C[C@@H](O)[C@H](Cc1ccccc1)NC(=O)O[C@H]1CO[C@H]2OCC[C@H]21)S(=O)(=O)c1ccc2c(c1)OCO2 |  |  |  |  |  |  |  |  |  | > 100000 nM | 5770 nM |  | 6440 nM |  | 6 nM | 780 nM | 
CCOP(=O)(COc1ccc(C[C@H](NC(=O)O[C@H]2CO[C@H]3OCC[C@H]32)[C@H](O)CN(CC(CC)CC)S(=O)(=O)c2ccc(OC)cc2)cc1)OCC | 2.2 nM | < 0.005 nM | 22000 nM | 1.26 nM | < 0.005 nM | 5.15 nM |  | 59000 nM | 0.77 nM |  |  | < 10 nM |  | 85 nM | 5 nM |  | 38 nM
